Experimental data reported in ChEMBL document CHEMBL3286259, “Synthesis and anticancer activity of some novel 5,6-fused hybrids of juglone based 1,4-naphthoquinones” (Eur J Med Chem, 2014).
Calls of active or inactive are those of the source. The calls are words filed in the database; no cut-off is given here.

Key:
[1] = Cytotoxicity against human ME180 cells assessed as inhibition of cell viability after 48 hrs by MTT assay; format: functional, cell-based; conditions: ME-180, 48 h
Method in brief: (§1)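 Cells were counted by trypan blue exclusion, seeded at 1x10^4 cells per well, and exposed to a series of compound concentrations for 48 h at 37 °C in DMEM with 10% FBS. The medium was replaced with serum-free medium plus MTT (5 mg/ml reagent) for 4 h at 37 °C. Formazan was dissolved in DMSO for 10 min and A570 was read. IC50 came from a plot of % viability versus control against concentration.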

MCF7 [2] = assay: Cytotoxicity against human MCF7 cells assessed as inhibition of cell viability after 48 hrs by MTT assay; format: functional, cell-based; conditions: MCF7, 48 h; method in brief: as §1
HeLa = assay: Cytotoxicity against human HeLa cells assessed as inhibition of cell viability after 48 hrs by MTT assay; format: functional, cell-based; method in brief: as §1
MDA-MB-453 [3] = assay: Cytotoxicity against human MDA-MB-453 cells assessed as inhibition of cell viability after 48 hrs by MTT assay; format: functional, cell-based; conditions: MDA-MB-453, 48 h; method in brief: as §1
MDA-MB-231 [4] = assay: Cytotoxicity against human MDA-MB-231 cells assessed as inhibition of cell viability after 48 hrs by MTT assay; format: functional, cell-based; conditions: MDA-MB-231, 48 h; method in brief: as §1
PC-3 [5] = assay: Cytotoxicity against human PC3 cells assessed as inhibition of cell viability after 48 hrs by MTT assay; format: functional, cell-based; conditions: PC-3, 48 h; method in brief: as §1
HT-29 = assay: Cytotoxicity against human HT-29 cells assessed as inhibition of cell viability after 48 hrs by MTT assay; format: functional, cell-based; conditions: HT-29, 48 h; method in brief: as §1
[6] = Retardation factor of the compound using hexane/ethyl acetate at ratio of 3:1 as solvent system; format: physicochemical
[7] = Retardation factor of the compound using hexane/ethyl acetate at ratio of 1.8:1 as solvent system; format: physicochemical
[8] = Retardation factor of the compound using hexane/ethyl acetate at ratio of 19:1 as solvent system; format: physicochemical
MCF7 [9] = assay: Ratio of etoposide IC50 to compound IC50 for human MCF7 cells; format: functional
MDA-MB-453 [10] = assay: Induction of morphological changes in human MDA-MB-453 cells assessed as early apoptosis by measuring condensed chromatin, cell membrane blebbing, destructive fragmentation of nuclei at 5 uM after 48 hrs by acridine orange/ethidium bromide staining based fluorescence microscopy; format: functional
Method in brief: (§2)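 Cells were seeded at 1×10^6 per well in 6-well plates and treated for 48 h. After a PBS wash they were stained with a 1:1 acridine orange/ethidium bromide mix for 5 min in the dark, washed again, and imaged by inverted fluorescence microscopy at 200X. Two thousand cells were counted and scored as viable, early apoptotic, late apoptotic or necrotic, expressed as %.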

MDA-MB-453 [11] = assay: Induction of morphological changes in human MDA-MB-453 cells assessed as late apoptosis/necrosis at 10 uM after 48 hrs by acridine orange/ethidium bromide staining based fluorescence microscopy; format: functional, cell-based; method in brief: as §2
MDA-MB-453 [12] = assay: Cell cycle arrest in human MDA-MB-453 cells assessed as accumulation at G0/G1 phase at 5 uM after 48 hrs by flow cytometry (reference value: 62.6%); format: functional
Method in brief: (§3)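 Cells were plated at […] per well in six-well plates and treated for 48 h. They were harvested by trypsinization, washed twice in PBS, and fixed in 70% ice-cold ethanol at −20 °C for 3 h. Cells were then incubated with propidium iodide cell-cycle reagent at 37 °C for 30 min, and DNA content was measured by flow cytometry. PC-3 assays were run in duplicate.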

MDA-MB-453 [13] = assay: Cell cycle arrest in human MDA-MB-453 cells assessed as accumulation at S phase at 5 uM after 48 hrs by flow cytometry (reference value: 5.9%); format: functional; method in brief: as §3
MDA-MB-453 [14] = assay: Cell cycle arrest in human MDA-MB-453 cells assessed as accumulation at G2/M phase at 5 uM after 48 hrs by flow cytometry (reference value: 23.5%); format: functional; method in brief: as §3
MDA-MB-453 [15] = assay: Cell cycle arrest in human MDA-MB-453 cells assessed as accumulation at G0/G1 phase at 10 uM after 48 hrs by flow cytometry (reference value: 62.6%); format: functional; method in brief: as §3
MDA-MB-453 [16] = assay: Cell cycle arrest in human MDA-MB-453 cells assessed as accumulation at S phase at 10 uM after 48 hrs by flow cytometry (reference value: 5.9%); format: functional; method in brief: as §3
MDA-MB-453 [17] = assay: Cell cycle arrest in human MDA-MB-453 cells assessed as accumulation at G2/M phase at 10 uM after 48 hrs by flow cytometry (reference value: 23.5%); format: functional; method in brief: as §3
MDA-MB-453 [18] = assay: Cell cycle arrest in human MDA-MB-453 cells assessed as increase in accumulation at S phase after 48 hrs by flow cytometry; format: functional, cell-based; method in brief: as §3
MDA-MB-453 [19] = assay: Cell cycle arrest in human MDA-MB-453 cells assessed as increase in accumulation at G2/M phase after 48 hrs by flow cytometry; format: functional, cell-based; method in brief: as §3
MDA-MB-453 [20] = assay: Ratio of etoposide IC50 to compound IC50 for human MDA-MB-453 cells; format: functional
MDA-MB-231 [21] = assay: Ratio of etoposide IC50 to compound IC50 for human MDA-MB-231 cells; format: functional
PC-3 [22] = assay: Cell cycle arrest in human PC3 cells assessed as increase in accumulation at G2/M phase at 3 to 6 uM after 48 hrs by flow cytometry relative to control; format: functional; method in brief: as §3
PC-3 [23] = assay: Induction of morphological changes in human PC3 cells assessed as early apoptosis by measuring condensed chromatin, cell membrane blebbing, destructive fragmentation of nuclei at 3 uM after 48 hrs by acridine orange/ethidium bromide staining based fluorescence microscopy; format: functional; method in brief: as §2
PC-3 [24] = assay: Induction of morphological changes in human PC3 cells assessed as late apoptosis/necrosis at 6 uM after 48 hrs by acridine orange/ethidium bromide staining based fluorescence microscopy; format: functional, cell-based; method in brief: as §2
PC-3 [25] = assay: Cell cycle arrest in human PC3 cells assessed as accumulation at G0/G1 phase at 3 uM after 48 hrs by flow cytometry (reference value: 55%); format: functional; method in brief: as §3
PC-3 [26] = assay: Cell cycle arrest in human PC3 cells assessed as accumulation at S phase at 3 uM after 48 hrs by flow cytometry (reference value: 15.8%); format: functional; method in brief: as §3
PC-3 [27] = assay: Cell cycle arrest in human PC3 cells assessed as accumulation at G2/M phase at 3 uM after 48 hrs by flow cytometry (reference value: 20.9%); format: functional; method in brief: as §3
PC-3 [28] = assay: Cell cycle arrest in human PC3 cells assessed as accumulation at G0/G1 phase at 6 uM after 48 hrs by flow cytometry (reference value: 55%); format: functional; method in brief: as §3
PC-3 [29] = assay: Cell cycle arrest in human PC3 cells assessed as accumulation at S phase at 6 uM after 48 hrs by flow cytometry (reference value: 15.8%); format: functional; method in brief: as §3
PC-3 [30] = assay: Cell cycle arrest in human PC3 cells assessed as accumulation at G2/M phase at 6 uM after 48 hrs by flow cytometry (reference value: 20.9%); format: functional; method in brief: as §3
PC-3 [31] = assay: Ratio of etoposide IC50 to compound IC50 for human PC3 cells; format: functional

Compound	IC50 [1]	IC50 (MCF7 [2])	IC50 (HeLa)	IC50 (MDA-MB-453 [3])	IC50 (MDA-MB-231 [4])	IC50 (PC-3 [5])	IC50 (HT-29)	also measured
CC1=CC(=O)c2c(ccc3cc(C)oc23)C1=O	44.1 µM	28.8 µM	55.2 µM	32.6 µM	44 µM	31.1 µM	60.1 µM	Rf [6]: 0.43
O=C1C=CC(=O)c2c1ccc1c2OC(CI)C1 (stereo unspecified)	9.4 µM	13.4 µM	27.4 µM	20.8 µM	29.2 µM	12.7 µM	31.3 µM	Rf [7]: 0.48
COc1cc([C@@H]2c3cc4c(cc3[C@@H](O[C@@H]3O[C@@H]5CO[C@@H](C)O[C@H]5[C@H](O)[C@H]3O)[C@H]3COC(=O)[C@H]23)OCO4)cc(OC)c1O [ETOPOSIDE]	8.9 µM		4.71 µM	12.5 µM				
O=C1C=CC(=O)c2c(O)cccc21 [JUGLONE]	65.4 µM	16.5 µM	93.7 µM	27.5 µM	75.8 µM	88.7 µM	> 100 µM	
Cc1cc2ccc3c(c2o1)C(=O)C=CC3=O	15 µM	24.3 µM	51.2 µM	25.2 µM	38.9 µM	18.2 µM	57.9 µM	Rf [6]: 0.42
C=CCc1ccc2c(c1O)C(=O)C=C(C)C2=O	60.8 µM	11.6 µM	60.8 µM	39 µM	62.9 µM	16.8 µM	63 µM	Rf [8]: 0.35; Ratio (MCF7 [9]): 2
CC1=CC(=O)c2c(ccc3c2OCC=C3)C1=O	25.9 µM	11.7 µM	> 100 µM	10.9 µM	18.3 µM	24.5 µM	34.6 µM	Activity (MDA-MB-453 [10]): Active; Activity (MDA-MB-453 [11]): Active; Activity (MDA-MB-453 [12]): 45%; Activity (MDA-MB-453 [13]): 12.6%; Activity (MDA-MB-453 [14]): 31.3%; Activity (MDA-MB-453 [15]): 10.5%; Activity (MDA-MB-453 [16]): 21.5%; Activity (MDA-MB-453 [17]): 55.9%; Activity (MDA-MB-453 [18]): Dose-dependent effect; Activity (MDA-MB-453 [19]): Dose-dependent effect; Rf [7]: 0.39; Ratio IC50 (MCF7 [9]): 2; Ratio IC50 (MDA-MB-453 [20]): 1.1; Ratio IC50 (MDA-MB-231 [21]): 1.3
C=CCOc1cccc2c1C(=O)C=C(C)C2=O	46.7 µM	14.7 µM	78 µM	29.3 µM	36.1 µM	34.2 µM	33.7 µM	Rf [6]: 0.45
C=CCc1ccc2c(c1O)C(=O)C=CC2=O	82.9 µM	58.2 µM	> 100 µM	53.7 µM	> 100 µM	92.9 µM	> 100 µM	Rf [8]: 0.39
CC1=CC(=O)c2c(ccc3c2OC(CI)C3)C1=O (stereo unspecified)	31.2 µM	33.8 µM	16.2 µM	21.6 µM	33.2 µM	26.8 µM	48.4 µM	Rf [7]: 0.38
CC1=CC(=O)c2c(O)cccc2C1=O [PLUMBAGIN]	43.4 µM	12.2 µM	59 µM	34.6 µM	51.1 µM	17.2 µM	26.2 µM	
COc1cccc2c1C(=O)c1c(O)c3c(c(O)c1C2=O)C[C@@](O)(C(=O)CO)C[C@@H]3O[C@H]1C[C@H](N)[C@H](O)[C@H](C)O1 [DOXORUBICIN]	0.39 µM							
C=CCOc1cccc2c1C(=O)C=CC2=O	> 100 µM	24 µM	> 100 µM	37.8 µM	> 100 µM	22.3 µM	32.3 µM	
O=C1C=CC(=O)c2c1ccc1c2OCC=C1	45.5 µM	23.2 µM	59.6 µM	37.2 µM	45.6 µM	5.7 µM	27.8 µM	fold change (FC) (PC-3 [22]): 1.6; Activity (PC-3 [23]): Active; Activity (PC-3 [24]): Active; Activity (PC-3 [25]): 45.3%; Activity (PC-3 [26]): 15.4%; Activity (PC-3 [27]): 30.8%; Activity (PC-3 [28]): 46.7%; Activity (PC-3 [29]): 12.3%; Activity (PC-3 [30]): 32%; Rf [7]: 0.38; Ratio IC50 (PC-3 [31]): 2.5
